Laboratory results taken from paper PMC2741613 (Journal of the American Chemical Society, 2009).

What was measured:
[1] = test system: pSrc527 in PTP1B−/− mouse embryo fibroblast cells; assay: Src phosphorylation at Tyr527 in cells; type: cell-based; details: treated for two hours, various concentrations
In short: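 PTP1B−/− mouse embryo fibroblasts at 80% confluence were exposed to test compound for two hours, then lysed and cleared at 15,000 rpm for 10 min. 30 μg total protein run on SDS-PAGE and blotted to PVDF. Probed with anti-pSrc416, anti-pSrc527 and anti-Src antibodies, HRP-conjugated secondaries.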

[2] = test system: tyrosine phosphorylation of EGFR in PTP1B−/− mouse embryo fibroblast cells; assay: EGF-stimulated EGFR phosphorylation in cells; type: cell-based; details: 2 hr, then EGF 2 ng/ml 10 min, relative to DMSO
In short: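 PTP1B−/− mouse embryo fibroblasts were given test compound for 2 hr, then EGF 2 ng/mL for 10 min. Lysis in HEPES pH 7.4 buffer with pervanadate, fluoride and protease inhibitors, cleared at 15,000 rpm for 10 min, protein by BCA. EGFR immunoprecipitated from 1 mg lysate (4 °C, 2 h; protein A/G 2 h). SDS-PAGE, anti-pTyr immunoblot, ECL detection.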

PTP-Meg2 = molecular target: T1, PTP-Meg2 (Homo sapiens, UniProt P43378); assay: PTP activity assay with pNPP, PTP-Meg2; type: biochemical
T1 sequence (P43378 1-593): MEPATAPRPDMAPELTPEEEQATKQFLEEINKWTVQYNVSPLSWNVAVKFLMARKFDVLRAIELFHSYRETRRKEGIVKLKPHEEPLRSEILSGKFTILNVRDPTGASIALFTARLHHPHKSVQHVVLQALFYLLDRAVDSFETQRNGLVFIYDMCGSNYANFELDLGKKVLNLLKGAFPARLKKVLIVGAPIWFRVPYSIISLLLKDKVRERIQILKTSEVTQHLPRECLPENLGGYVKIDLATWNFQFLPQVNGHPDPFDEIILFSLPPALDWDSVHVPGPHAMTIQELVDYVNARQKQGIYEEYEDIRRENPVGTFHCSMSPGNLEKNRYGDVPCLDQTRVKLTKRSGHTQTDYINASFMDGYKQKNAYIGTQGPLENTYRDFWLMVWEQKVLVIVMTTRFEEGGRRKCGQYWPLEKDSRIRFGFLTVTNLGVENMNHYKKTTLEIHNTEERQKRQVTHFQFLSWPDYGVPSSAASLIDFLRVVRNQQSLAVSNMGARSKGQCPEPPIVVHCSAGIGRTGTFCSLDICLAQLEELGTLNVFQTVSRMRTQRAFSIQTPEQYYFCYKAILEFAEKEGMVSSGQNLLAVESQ
In short: (§1)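 Reactions started by adding enzyme to mixtures with various pNPP and test-compound concentrations. Rates were fitted with an enzyme-kinetics model for Ki.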

VHX = molecular target: T2, VHX (Homo sapiens, UniProt Q9NRW4); assay: PTP activity assay with pNPP, VHX; type: biochemical
T2 sequence (Q9NRW4 1-184): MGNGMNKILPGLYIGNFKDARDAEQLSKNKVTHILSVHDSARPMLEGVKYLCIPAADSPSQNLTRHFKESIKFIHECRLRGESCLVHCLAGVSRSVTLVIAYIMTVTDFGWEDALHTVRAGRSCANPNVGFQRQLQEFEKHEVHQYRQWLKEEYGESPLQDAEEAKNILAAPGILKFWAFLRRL
In short: as §1

VHR = VHR (Homo sapiens, UniProt P51452); assay: PTP activity assay with pNPP, VHR; type: biochemical
Chain of VHR (P51452 whole entry, species assumed): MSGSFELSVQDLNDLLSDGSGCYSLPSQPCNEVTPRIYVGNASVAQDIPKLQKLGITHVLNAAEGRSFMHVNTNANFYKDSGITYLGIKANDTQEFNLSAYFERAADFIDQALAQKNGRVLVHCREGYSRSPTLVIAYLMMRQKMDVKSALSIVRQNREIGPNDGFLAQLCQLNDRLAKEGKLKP
In short: as §1

Cdc14A = molecular target: T3, Cdc14A (Homo sapiens, UniProt Q9UNH5); assay: PTP activity assay with pNPP, Cdc14A; type: biochemical
T3 sequence (Q9UNH5 1-594): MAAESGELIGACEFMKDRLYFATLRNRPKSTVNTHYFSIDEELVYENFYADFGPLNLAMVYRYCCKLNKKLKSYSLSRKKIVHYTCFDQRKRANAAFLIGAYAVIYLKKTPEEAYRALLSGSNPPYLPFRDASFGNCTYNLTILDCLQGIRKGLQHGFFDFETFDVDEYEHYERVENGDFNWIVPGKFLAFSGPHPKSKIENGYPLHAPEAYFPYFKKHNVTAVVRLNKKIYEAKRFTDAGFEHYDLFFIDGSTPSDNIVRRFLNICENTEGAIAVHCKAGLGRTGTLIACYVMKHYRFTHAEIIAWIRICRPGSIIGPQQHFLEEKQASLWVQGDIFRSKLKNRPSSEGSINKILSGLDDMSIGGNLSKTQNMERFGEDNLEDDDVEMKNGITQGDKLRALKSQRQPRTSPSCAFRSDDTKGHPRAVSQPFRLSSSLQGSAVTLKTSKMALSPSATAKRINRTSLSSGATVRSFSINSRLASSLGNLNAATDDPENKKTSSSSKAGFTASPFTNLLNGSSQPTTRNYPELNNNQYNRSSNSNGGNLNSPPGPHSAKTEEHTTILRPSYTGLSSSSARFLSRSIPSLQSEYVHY
In short: as §1

He-PTP = molecular target: T4, He-PTP (Homo sapiens, UniProt P35236); assay: PTP activity assay with pNPP, He-PTP; type: biochemical
T4 sequence (P35236 1-360): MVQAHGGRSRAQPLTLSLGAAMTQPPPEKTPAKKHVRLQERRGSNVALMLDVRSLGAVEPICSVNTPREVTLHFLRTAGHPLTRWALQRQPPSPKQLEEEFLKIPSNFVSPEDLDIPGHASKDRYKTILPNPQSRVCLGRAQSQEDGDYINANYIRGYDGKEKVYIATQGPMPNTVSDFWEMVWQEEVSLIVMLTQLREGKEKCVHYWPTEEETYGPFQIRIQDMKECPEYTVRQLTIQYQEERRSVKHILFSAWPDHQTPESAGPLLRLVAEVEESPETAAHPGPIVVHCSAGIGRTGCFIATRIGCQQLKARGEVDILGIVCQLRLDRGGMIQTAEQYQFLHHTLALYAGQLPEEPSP
In short: as §1

LMWPTP = molecular target: T5, LMWPTP (Homo sapiens, UniProt P24666); assay: PTP activity assay with pNPP, LMWPTP; type: biochemical
T5 sequence (P24666 1-158): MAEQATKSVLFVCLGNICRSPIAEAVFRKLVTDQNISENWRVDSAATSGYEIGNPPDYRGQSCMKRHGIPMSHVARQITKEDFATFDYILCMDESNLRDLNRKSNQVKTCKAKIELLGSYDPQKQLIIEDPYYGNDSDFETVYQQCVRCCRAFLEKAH
In short: as §1

LAR = LAR (Homo sapiens, UniProt P10586); assay: PTP activity assay with pNPP, LAR; type: biochemical
Chain of LAR (P10586 30-1907, species assumed): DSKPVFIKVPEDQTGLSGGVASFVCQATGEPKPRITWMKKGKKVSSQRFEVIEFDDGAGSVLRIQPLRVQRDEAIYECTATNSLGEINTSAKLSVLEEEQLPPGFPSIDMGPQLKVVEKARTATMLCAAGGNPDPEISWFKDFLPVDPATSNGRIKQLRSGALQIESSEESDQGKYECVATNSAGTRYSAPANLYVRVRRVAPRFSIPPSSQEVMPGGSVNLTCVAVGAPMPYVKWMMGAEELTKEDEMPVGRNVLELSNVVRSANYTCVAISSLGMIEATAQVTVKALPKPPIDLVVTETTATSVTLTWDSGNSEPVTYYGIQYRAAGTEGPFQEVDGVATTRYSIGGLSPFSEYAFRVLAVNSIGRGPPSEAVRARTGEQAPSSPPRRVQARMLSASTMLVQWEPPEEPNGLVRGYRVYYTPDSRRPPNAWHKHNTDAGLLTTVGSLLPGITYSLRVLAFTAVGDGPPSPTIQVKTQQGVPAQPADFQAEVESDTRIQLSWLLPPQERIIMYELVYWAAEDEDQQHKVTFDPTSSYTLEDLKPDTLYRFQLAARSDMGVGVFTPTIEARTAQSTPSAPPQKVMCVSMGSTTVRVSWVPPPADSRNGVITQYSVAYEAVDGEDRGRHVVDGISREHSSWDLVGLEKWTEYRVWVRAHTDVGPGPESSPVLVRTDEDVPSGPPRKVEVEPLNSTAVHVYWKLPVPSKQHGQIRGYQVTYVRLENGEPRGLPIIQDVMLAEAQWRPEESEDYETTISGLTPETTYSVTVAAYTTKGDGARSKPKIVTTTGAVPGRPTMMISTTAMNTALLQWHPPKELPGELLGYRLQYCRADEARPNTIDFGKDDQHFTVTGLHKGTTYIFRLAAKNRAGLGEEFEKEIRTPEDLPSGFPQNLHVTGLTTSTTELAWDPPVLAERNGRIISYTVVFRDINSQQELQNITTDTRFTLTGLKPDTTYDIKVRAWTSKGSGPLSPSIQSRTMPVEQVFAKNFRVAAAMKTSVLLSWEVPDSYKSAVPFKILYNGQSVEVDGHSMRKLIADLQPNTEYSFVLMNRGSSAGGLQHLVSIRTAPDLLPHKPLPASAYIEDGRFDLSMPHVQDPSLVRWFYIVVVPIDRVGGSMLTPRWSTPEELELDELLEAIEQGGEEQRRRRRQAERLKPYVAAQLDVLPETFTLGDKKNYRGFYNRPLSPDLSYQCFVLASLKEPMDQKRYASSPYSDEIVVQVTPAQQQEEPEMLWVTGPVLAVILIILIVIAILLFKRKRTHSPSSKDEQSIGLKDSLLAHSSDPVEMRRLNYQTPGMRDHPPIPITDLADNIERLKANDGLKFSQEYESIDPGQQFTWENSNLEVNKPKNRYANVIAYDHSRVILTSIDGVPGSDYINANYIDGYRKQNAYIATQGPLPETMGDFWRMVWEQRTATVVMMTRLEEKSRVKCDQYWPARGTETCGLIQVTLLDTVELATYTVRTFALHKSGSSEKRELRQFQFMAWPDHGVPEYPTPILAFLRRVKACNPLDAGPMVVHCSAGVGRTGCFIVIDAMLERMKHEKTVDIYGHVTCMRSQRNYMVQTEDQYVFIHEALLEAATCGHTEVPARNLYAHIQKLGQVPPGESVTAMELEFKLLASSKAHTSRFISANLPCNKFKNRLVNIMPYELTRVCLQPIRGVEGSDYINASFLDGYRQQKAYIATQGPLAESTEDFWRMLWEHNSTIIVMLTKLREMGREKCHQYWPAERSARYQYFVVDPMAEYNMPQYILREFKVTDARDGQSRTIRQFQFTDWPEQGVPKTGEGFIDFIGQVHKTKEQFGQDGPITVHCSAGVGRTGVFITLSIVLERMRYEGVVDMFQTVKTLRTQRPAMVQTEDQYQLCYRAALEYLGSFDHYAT
In short: as §1

FAP1 = FAP1 (Homo sapiens, UniProt Q12923); assay: PTP activity assay with pNPP, FAP1; type: biochemical
Chain of FAP1 (Q12923 whole entry, species assumed): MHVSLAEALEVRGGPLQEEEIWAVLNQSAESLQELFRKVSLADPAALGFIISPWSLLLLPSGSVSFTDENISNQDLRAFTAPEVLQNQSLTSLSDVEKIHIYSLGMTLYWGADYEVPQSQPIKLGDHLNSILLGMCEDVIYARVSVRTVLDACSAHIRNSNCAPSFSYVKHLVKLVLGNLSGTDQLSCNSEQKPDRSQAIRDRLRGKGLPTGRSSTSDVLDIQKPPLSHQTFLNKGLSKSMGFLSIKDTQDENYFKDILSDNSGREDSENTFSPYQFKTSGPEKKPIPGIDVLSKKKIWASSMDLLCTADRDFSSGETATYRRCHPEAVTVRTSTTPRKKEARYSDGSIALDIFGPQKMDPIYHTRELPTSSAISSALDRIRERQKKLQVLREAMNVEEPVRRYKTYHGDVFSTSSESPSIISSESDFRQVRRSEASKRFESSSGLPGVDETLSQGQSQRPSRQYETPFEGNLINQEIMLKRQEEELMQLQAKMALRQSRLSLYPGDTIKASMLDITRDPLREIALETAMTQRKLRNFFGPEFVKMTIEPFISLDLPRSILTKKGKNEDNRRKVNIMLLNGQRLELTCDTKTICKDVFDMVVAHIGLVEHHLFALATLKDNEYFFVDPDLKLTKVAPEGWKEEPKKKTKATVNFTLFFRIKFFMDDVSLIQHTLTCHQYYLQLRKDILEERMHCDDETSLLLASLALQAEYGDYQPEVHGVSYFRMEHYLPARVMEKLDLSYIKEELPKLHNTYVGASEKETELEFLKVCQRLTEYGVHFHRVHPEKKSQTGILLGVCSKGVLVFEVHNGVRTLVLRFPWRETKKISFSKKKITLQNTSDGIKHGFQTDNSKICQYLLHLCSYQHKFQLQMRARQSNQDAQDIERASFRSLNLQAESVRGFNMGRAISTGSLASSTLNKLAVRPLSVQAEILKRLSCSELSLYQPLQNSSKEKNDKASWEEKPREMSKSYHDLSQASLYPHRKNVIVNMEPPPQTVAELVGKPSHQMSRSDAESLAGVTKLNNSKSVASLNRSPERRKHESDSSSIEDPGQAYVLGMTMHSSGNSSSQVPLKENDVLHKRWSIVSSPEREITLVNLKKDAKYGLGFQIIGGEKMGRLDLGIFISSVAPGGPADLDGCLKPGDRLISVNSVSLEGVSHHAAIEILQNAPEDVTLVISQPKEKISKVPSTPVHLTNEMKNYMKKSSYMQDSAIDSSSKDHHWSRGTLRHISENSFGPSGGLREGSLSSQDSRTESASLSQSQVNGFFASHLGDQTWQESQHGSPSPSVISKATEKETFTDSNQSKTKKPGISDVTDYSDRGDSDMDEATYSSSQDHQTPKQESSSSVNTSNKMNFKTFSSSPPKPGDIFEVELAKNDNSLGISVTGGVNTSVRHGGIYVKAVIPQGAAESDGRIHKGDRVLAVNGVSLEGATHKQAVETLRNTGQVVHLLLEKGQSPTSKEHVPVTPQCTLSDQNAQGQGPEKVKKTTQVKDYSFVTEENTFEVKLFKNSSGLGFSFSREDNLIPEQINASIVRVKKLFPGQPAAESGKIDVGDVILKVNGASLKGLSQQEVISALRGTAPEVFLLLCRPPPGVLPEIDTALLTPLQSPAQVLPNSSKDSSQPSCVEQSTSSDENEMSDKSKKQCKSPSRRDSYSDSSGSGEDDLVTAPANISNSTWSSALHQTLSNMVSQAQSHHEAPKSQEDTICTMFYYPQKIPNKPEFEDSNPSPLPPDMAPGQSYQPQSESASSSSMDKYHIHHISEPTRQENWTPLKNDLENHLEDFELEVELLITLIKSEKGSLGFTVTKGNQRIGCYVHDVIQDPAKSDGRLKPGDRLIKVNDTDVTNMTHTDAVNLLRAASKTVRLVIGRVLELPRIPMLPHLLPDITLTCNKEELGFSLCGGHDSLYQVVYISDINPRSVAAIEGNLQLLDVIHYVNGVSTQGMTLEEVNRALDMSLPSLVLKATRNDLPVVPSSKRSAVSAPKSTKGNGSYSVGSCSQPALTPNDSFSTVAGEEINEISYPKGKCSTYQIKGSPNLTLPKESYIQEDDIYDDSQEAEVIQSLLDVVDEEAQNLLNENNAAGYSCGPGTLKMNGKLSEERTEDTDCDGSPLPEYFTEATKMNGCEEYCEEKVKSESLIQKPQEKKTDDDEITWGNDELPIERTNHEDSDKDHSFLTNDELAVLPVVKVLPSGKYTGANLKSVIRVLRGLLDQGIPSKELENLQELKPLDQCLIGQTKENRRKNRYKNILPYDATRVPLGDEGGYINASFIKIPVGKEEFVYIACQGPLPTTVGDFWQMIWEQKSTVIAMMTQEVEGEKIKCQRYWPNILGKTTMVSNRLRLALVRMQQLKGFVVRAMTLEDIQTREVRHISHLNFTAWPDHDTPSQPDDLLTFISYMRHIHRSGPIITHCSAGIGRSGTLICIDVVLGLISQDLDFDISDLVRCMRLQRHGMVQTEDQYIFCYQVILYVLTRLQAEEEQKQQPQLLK
In short: as §1

SMILES: CCc1ccc(C(=O)NCCCC[C@H](NC(=O)[C@H](Cc2ccc(C(F)(F)P(=O)(O)O)cc2)NC(=O)[C@H](Cc2ccccc2)NC(=O)CO[C@H]2C[C@@H](C)CC[C@@H]2C(C)C)C(N)=O)cc1 [Compound 8]
- effect on pSrc527 phosphorylation [1]: no significant change
- increase in EGFR phosphorylation ([2]; 5 nM): ~2 fold
- increase in EGFR phosphorylation ([2]; 50 nM): 5.0 fold
- Ki (PTP-Meg2): > 1 µM
- Ki (VHX): > 1 µM
- Ki (VHR): > 1 µM
- Ki (Cdc14A): > 1 µM
- Ki (He-PTP): > 1 µM
- Ki (LMWPTP): > 1 µM
- Ki (LAR): > 1 µM
- Ki (FAP1): > 1 µM
